The values that follow come from ChEMBL document CHEMBL1155468, “Syntheses and evaluation of anticonvulsant profile and teratogenicity of novel amide derivatives of branched aliphatic carboxylic acids with 4-aminobenzensulfonamide” (J Med Chem, 2010).

Active and inactive are the calls of the source. The rule behind the calls is not given here.

Data set [1] has as its system Mus musculus. In words: Anticonvulsant activity in CF1 albino mouse assessed as inhibition of subcutaneous pentylenetetrazole-induced seizures at 30 mg/kg, ip after 0.5 hrs. It is filed as functional, organism-based. Set-up: dose 30 mg/kg. In a few lines:
(§1)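 Adult male CF no. 1 albino mice (18-25 g) dosed ip with compound suspended in 0.5% methylcellulose (0.01 mL/g). Convulsant: pentylenetetrazol dissolved in 0.9% saline as a 0.85% solution for mice, given subcutaneously.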

Data set [2] has as its system Mus musculus. In words: Anticonvulsant activity in CF1 albino mouse assessed as inhibition of subcutaneous pentylenetetrazole-induced seizures at 100 mg/kg, ip after 0.5 hrs. The format is functional, organism-based. Also noted: dose 100 mg/kg. In a few lines:
as §1

In data set [3] the test system is Mus musculus. In words: Anticonvulsant activity in CF1 albino mouse assessed as inhibition of subcutaneous pentylenetetrazole-induced seizures at 300 mg/kg, ip after 0.5 hrs. It is filed as functional, organism-based. Set-up: dose 300 mg/kg. In a few lines:
as §1

Data set [4] deals with Mus musculus. Description: Anticonvulsant activity in CF1 albino mouse assessed as inhibition of subcutaneous pentylenetetrazole-induced seizures at 30 mg/kg, ip after 4 hrs. It is filed as functional, organism-based. Set-up: dose 30 mg/kg. In outline: as §1
For data set [5], the system named is Mus musculus. Description: Anticonvulsant activity in CF1 albino mouse assessed as inhibition of subcutaneous pentylenetetrazole-induced seizures at 100 mg/kg, ip after 4 hrs. Set-up: dose 100 mg/kg. It is filed as functional, organism-based. In a few lines: as §1
Data set [6] deals with Mus musculus. In words: Anticonvulsant activity in CF1 albino mouse assessed as inhibition of maximal electroshock-induced seizures at 30 mg/kg, ip after 0.5 hrs. The format is functional, organism-based. Also noted: dose 30 mg/kg. In outline:
(§2)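 Test compounds suspended in 0.5% methylcellulose and given ip to adult male CF no. 1 albino mice (18-25 g) at 0.01 mL/g body weight before maximal electroshock challenge.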

In data set [7] the test system is Mus musculus. In words: Anticonvulsant activity in CF1 albino mouse assessed as inhibition of maximal electroshock-induced seizures at 100 mg/kg, ip after 0.5 hrs. The format is functional, organism-based. Set-up: dose 100 mg/kg. In a few lines:
as §2

The subject of data set [8] is Mus musculus. In words: Anticonvulsant activity in CF1 albino mouse assessed as inhibition of maximal electroshock-induced seizures at 300 mg/kg, ip after 0.5 hrs. The format is functional, organism-based. Also noted: dose 300 mg/kg. In a few lines:
as §2

Data set [9] relates to Mus musculus. In words: Anticonvulsant activity in CF1 albino mouse assessed as inhibition of maximal electroshock-induced seizures at 30 mg/kg, ip after 4 hrs. Set-up: dose 30 mg/kg. It is filed as functional, organism-based. In a few lines:
as §2

The test system of data set [10] is Mus musculus. In words: Anticonvulsant activity in CF1 albino mouse assessed as inhibition of maximal electroshock-induced seizures at 300 mg/kg, ip after 4 hrs. It is filed as functional, organism-based. Also noted: dose 300 mg/kg. In outline: as §2
The test system of data set [11] is Mus musculus. In words: Anticonvulsant activity in CF1 albino mouse assessed as inhibition of subcutaneous pentylenetetrazole-induced seizures at 300 mg/kg, ip after 4 hrs. The format is functional, organism-based. Set-up: dose 300 mg/kg. In a few lines: as §1
Data set [12] relates to Mus musculus. In words: Neurotoxicity in CF1 albino mouse assessed as motor impairment at 30 mg/kg, ip after 0.5 hrs. The format is toxicity, organism-based. Also noted: dose 30 mg/kg, route intraperitoneal. Particulars: in vivo.
The test system of data set [13] is Mus musculus. Description: Neurotoxicity in CF1 albino mouse assessed as motor impairment at 100 mg/kg, ip after 0.5 hrs. Also noted: dose 100 mg/kg, route intraperitoneal. The format is toxicity, organism-based. Particulars: in vivo.
Data set [14] has as its system Mus musculus. In words: Neurotoxicity in CF1 albino mouse assessed as motor impairment at 300 mg/kg, ip after 0.5 hrs. It is filed as toxicity, organism-based. Particulars: in vivo. Set-up: dose 300 mg/kg, route intraperitoneal.
Data set [15] deals with Mus musculus. In words: Neurotoxicity in CF1 albino mouse assessed as motor impairment at 30 mg/kg, ip after 4 hrs. The format is toxicity, organism-based. Also noted: dose 30 mg/kg, route intraperitoneal. The following applies: in vivo.
For data set [16], the system named is Mus musculus. In words: Neurotoxicity in CF1 albino mouse assessed as motor impairment at 100 mg/kg, ip after 4 hrs. Particulars: in vivo. Also noted: dose 100 mg/kg, route intraperitoneal. The format is toxicity, organism-based.
Data set [17] concerns Mus musculus. Description: Neurotoxicity in CF1 albino mouse assessed as motor impairment at 300 mg/kg, ip after 4 hrs. It is filed as toxicity, organism-based. Also noted: dose 300 mg/kg, route intraperitoneal. The following applies: in vivo.
The test system of data set [18] is Rattus norvegicus. Description: Neurotoxicity in Sprague-Dawley rat assessed as motor impairment at 30 mg/kg, po after 0.25 to 4 hrs. The following applies: in vivo.
Data set [19] concerns Rattus norvegicus. In words: Anticonvulsant activity in Sprague-Dawley rat assessed as inhibition of maximal electroshock-induced seizures at 30 mg/kg, po after 1 hr.
The test system of data set [20] is Rattus norvegicus. Description: Anticonvulsant activity in Sprague-Dawley rat assessed as inhibition of maximal electroshock-induced seizures at 30 mg/kg, po after 30 mins.
Data set [21] has as its system Rattus norvegicus. Description: Anticonvulsant activity in Sprague-Dawley rat assessed as inhibition of maximal electroshock-induced seizures at 30 mg/kg, po after 15 mins.
Data set [22] deals with Mus musculus. Description: Anticonvulsant activity in CF1 albino mouse assessed as inhibition of maximal electroshock-induced seizures at 100 mg/kg, ip after 4 hrs. It is filed as functional, organism-based. Also noted: dose 100 mg/kg. In outline: as §2
Data set [23] deals with Rattus norvegicus. Description: Anticonvulsant activity in Sprague-Dawley rat assessed as inhibition of maximal electroshock-induced seizures at 30 mg/kg, po after 2 hrs.
For data set [24], the species on record is Rattus norvegicus. In words: Protective index, ratio of TD50 for rat to ED50 for maximal electroshock-induced rat seizure model.
Data set [25] has as its system Rattus norvegicus. In words: Anticonvulsant activity in po dosed rat assessed as inhibition of maximal electroshock-induced seizures.

`CCC(C(=O)Nc1ccc(S(N)(=O)=O)cc1)C(C)(C)C` (stereo not drawn): the result in the data set on Mus musculus [1], with Mus musculus [2], in the data set with Mus musculus [3], in the data set with Mus musculus [4], in the data set on Mus musculus [5] and in the data set on Mus musculus [6] was inactive. In addition, the result in the data set on Mus musculus [7], in the data set on Mus musculus [8], with Mus musculus [9], in the data set on Mus musculus [11], in the data set on Rattus norvegicus [19] and in the data set with Rattus norvegicus [20] was inactive. For the same compound, the result with Rattus norvegicus [21] was inactive. The result in the data set with Mus musculus [10] was Active. Further, the Activity entry in the data set with Mus musculus [12], in the data set with Mus musculus [13], in the data set on Mus musculus [14], in the data set on Mus musculus [15], in the data set with Mus musculus [16] and with Mus musculus [17] was “Non-toxic” each time. Further, the Activity result in the data set with Rattus norvegicus [18] is listed as “Non-toxic”.
With `CC(C)C(C(=O)Nc1ccc(S(N)(=O)=O)cc1)C(C)C`, the result with Mus musculus [1], in the data set on Mus musculus [2], with Mus musculus [3], with Mus musculus [4], with Mus musculus [5] and in the data set with Mus musculus [6] was inactive. Also, the outcome in the data set on Mus musculus [7], with Mus musculus [8], in the data set on Mus musculus [9], in the data set on Mus musculus [22], with Mus musculus [10] and with Mus musculus [11] was inactive. Besides, the result with Rattus norvegicus [19], in the data set with Rattus norvegicus [23], with Rattus norvegicus [20] and with Rattus norvegicus [21] was inactive. The Activity entry with Mus musculus [12], in the data set with Mus musculus [13], in the data set on Mus musculus [14], with Mus musculus [15], with Mus musculus [16] and with Mus musculus [17] was “Non-toxic” in each case. For the same compound, the Activity entry with Rattus norvegicus [18] was “Non-toxic”.
Regarding `CC(C)C(C(=O)Nc1ccc(S(N)(=O)=O)cc1)C(C)(C)C` (stereo not drawn), the outcome with Mus musculus [1], with Mus musculus [2], in the data set on Mus musculus [3], with Mus musculus [4], in the data set with Mus musculus [5] and in the data set on Mus musculus [6] was inactive. Besides, the result in the data set with Mus musculus [8], in the data set on Mus musculus [9], in the data set on Mus musculus [11], in the data set with Rattus norvegicus [19], in the data set with Rattus norvegicus [23] and in the data set on Rattus norvegicus [20] was inactive. Besides, the outcome in the data set on Rattus norvegicus [21] was inactive. The result in the data set with Mus musculus [22] and in the data set with Mus musculus [10] was Active. Moreover, the Activity entry in the data set with Mus musculus [12], with Mus musculus [13], with Mus musculus [14], with Mus musculus [15], in the data set on Mus musculus [16] and with Mus musculus [17] was “Non-toxic” in each case. Besides, the Activity result in the data set with Rattus norvegicus [18] was “Non-toxic”. The “Ratio TD50/ED50” value in the data set filed under Rattus norvegicus [24] was over 27.7. Moreover, the 50% effective dose (ED50) in the data set on Rattus norvegicus [25] is 18 mg/kg.
Consider `CCC(CC)C(=O)NCCc1ccc(S(N)(=O)=O)cc1`, for which the outcome in the data set on Mus musculus [1], in the data set on Mus musculus [2], in the data set with Mus musculus [3], in the data set on Mus musculus [4], in the data set with Mus musculus [5] and in the data set with Mus musculus [6] was inactive. For the same compound, the result in the data set on Mus musculus [7], in the data set on Mus musculus [8] and with Mus musculus [11] was inactive. Besides, the result with Mus musculus [9] and with Mus musculus [10] was Active. Moreover, the Activity result in the data set with Mus musculus [12], in the data set with Mus musculus [13], in the data set with Mus musculus [14], in the data set on Mus musculus [15], in the data set with Mus musculus [16] and in the data set on Mus musculus [17] was “Non-toxic” throughout. In the data set on Rattus norvegicus [18], the Activity result was “Non-toxic”.
As for `CCCC(CCC)C(=O)Nc1nnc(S(N)(=O)=O)s1`, the “Ratio TD50/ED50” value in the data set filed under Rattus norvegicus [24] is listed as over 50.
On the same count and under the same terms, for `CC1(C)C(C(=O)Nc2nnc(S(N)(=O)=O)s2)C1(C)C` the value was over 50.
In the case of `CCC(C)C(CC)C(=O)Nc1ccc(S(N)(=O)=O)cc1` (stereo not drawn), the outcome in the data set with Mus musculus [1], in the data set on Mus musculus [2], in the data set with Mus musculus [3], in the data set with Mus musculus [4], in the data set with Mus musculus [5] and in the data set with Mus musculus [6] was inactive. In addition, the outcome with Mus musculus [9], in the data set on Mus musculus [11], in the data set on Rattus norvegicus [20] and in the data set with Rattus norvegicus [21] was inactive. Besides, the outcome in the data set on Mus musculus [22], with Mus musculus [10] and in the data set on Rattus norvegicus [23] was Active. Moreover, the Activity result with Mus musculus [12], with Mus musculus [13], in the data set with Mus musculus [14], in the data set with Mus musculus [15], with Mus musculus [16] and with Mus musculus [17] was “Non-toxic” each time. The Activity entry in the data set with Rattus norvegicus [18] is “Non-toxic”.
`CC(C)(C)C(=O)NCc1ccc(S(N)(=O)=O)cc1`: the result in the data set with Mus musculus [1], in the data set with Mus musculus [2], in the data set with Mus musculus [3], in the data set with Mus musculus [4], in the data set with Mus musculus [5] and in the data set with Mus musculus [6] was inactive. Moreover, the result in the data set with Mus musculus [7], in the data set with Mus musculus [8], in the data set with Mus musculus [9], with Mus musculus [22], in the data set with Mus musculus [10] and in the data set with Mus musculus [11] was inactive. In addition, the Activity entry in the data set on Mus musculus [12], in the data set on Mus musculus [13], with Mus musculus [14], in the data set on Mus musculus [15], in the data set on Mus musculus [16] and with Mus musculus [17] was “Non-toxic” throughout.
Take `CC(C)(C)CC(=O)NCc1ccc(S(N)(=O)=O)cc1`: the outcome in the data set with Mus musculus [1], in the data set on Mus musculus [2], in the data set with Mus musculus [3], in the data set with Mus musculus [4], with Mus musculus [5] and with Mus musculus [6] was inactive. The result in the data set with Mus musculus [7], with Mus musculus [8], in the data set with Mus musculus [9], in the data set on Mus musculus [11], in the data set with Rattus norvegicus [20] and with Rattus norvegicus [21] was inactive. The result in the data set on Mus musculus [10] was Active. In addition, the Activity result in the data set with Mus musculus [12], in the data set on Mus musculus [13], in the data set with Mus musculus [14], in the data set with Mus musculus [15], with Mus musculus [16] and in the data set on Mus musculus [17] was “Non-toxic” each time. In addition, in the data set with Rattus norvegicus [18], the Activity result is “Non-toxic”.
With `CC1(C)C(C(=O)Nc2ccc(S(N)(=O)=O)cc2)C1(C)C`, the ED50 in the data set on Rattus norvegicus [25] turned out to be 26 mg/kg.
In the case of `CCCC(CCC)C(=O)Nc1ccc(S(N)(=O)=O)cc1`, the ED50 in the data set on Rattus norvegicus [25] stood at 21 mg/kg.
